According to ChEMBL document CHEMBL3576792, “Enhancement of antibiotic activity against multidrug-resistant bacteria by the efflux pump inhibitor 3,4-dibromopyrrole-2,5-dione isolated from a Pseudoalteromonas sp” (J Nat Prod, 2015):
≈ marks a conversion by molar mass, not a printed value. Calls of active or inactive are those of the source. The rule behind the calls is not given here.

Key:
[1] = system: Escherichia coli; experiment: Antibacterial activity against Escherichia coli transformed with plasmid carrying MG1655 deltaBC/pXYM by p-iodonitrotetrazolium chloride colorimetric assay; type: functional
Procedure, shortened: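 Two-fold broth microdilution in Mueller-Hinton broth, read by p-iodonitrotetrazolium chloride colorimetric assay. MIC is the lowest concentration giving no visible growth. MG1655 ΔacrB ΔtolC strains carrying pABM or pXYM were always cultured with 100 μg/mL ampicillin and 1 mM IPTG. Medium, inoculum and 1% DMSO (final) served as negative control.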

[2] = system: Escherichia coli; experiment: Effect on intracellular H33342 accumulation in Escherichia coli AG100A after 60 mins by efflux inhibition assay; type: functional, organism-based
Procedure, shortened: (§1)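 AG100 (wild-type K-12) or AG100A (ΔacrAB) cells were grown in Luria broth at 37 °C and 200 rpm to OD600 1.0, PBS-washed and diluted to OD600 0.3. Cells took up 2.5 μM Hoechst 33342 with 22 mM glucose at 37 °C for about 30 min, then compound (0.06–64 μg/mL) or PAβN (15.6 μg/mL) was added. Fluorescence (Ex 350/Em 460 nm) was followed for 60 min and corrected for background. The last four time points were compared to dye-only control by ANOVA with Dunnett's test, run in duplicate.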

[3] = system: Escherichia coli; experiment: Potentiation of ciprofloxacin-induced antibacterial activity Escherichia coli transformed with plasmid carrying MG1655 deltaBC/pABM assessed as ciprofloxacin MIC by p-iodonitrotetrazolium chloride colorimetric assay; type: functional
Procedure, shortened: (§2)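 Checkerboard microdilution in Mueller-Hinton broth: two-fold dilutions of antibiotic crossed with dilutions of test compound above, at and below their MICs. Growth was read by INT colorimetric assay, with MIC as the lowest concentration showing no visible growth. FICs and FIC index were derived from these MICs. ΔBC/pABM and ΔBC/pXYM strains were grown with 100 μg/mL ampicillin and 1 mM IPTG.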

[4] = system: Escherichia coli; experiment: Potentiation of levofloxacin-induced antibacterial activity Escherichia coli transformed with plasmid carrying MG1655 deltaBC/pABM assessed as levofloxacin MIC by p-iodonitrotetrazolium chloride colorimetric assay; type: functional; procedure, shortened: as §2
[5] = system: Escherichia coli; experiment: Potentiation of ciprofloxacin-induced antibacterial activity Escherichia coli transformed with plasmid carrying MG1655 deltaBC/pXYM by p-iodonitrotetrazolium chloride colorimetric assay; type: functional
[6] = system: Escherichia coli; experiment: Potentiation of kanamycin-induced antibacterial activity Escherichia coli transformed with plasmid carrying MG1655 deltaBC/pABM by p-iodonitrotetrazolium chloride colorimetric assay; type: functional
[7] = system: Escherichia coli; experiment: Potentiation of levofloxacin-induced antibacterial activity Escherichia coli transformed with plasmid carrying MG1655 deltaBC/pABM MIC by p-iodonitrotetrazolium chloride colorimetric assay; type: functional
[8] = system: Escherichia coli; experiment: Potentiation of levofloxacin-induced antibacterial activity Escherichia coli transformed with plasmid carrying MG1655 deltaBC/pXYM MIC by p-iodonitrotetrazolium chloride colorimetric assay; type: functional
[9] = system: Escherichia coli; experiment: Potentiation of oxacillin-induced antibacterial activity Escherichia coli AG102 overexpressing AcrAB-TolC by p-iodonitrotetrazolium chloride colorimetric assay; type: functional, organism-based; procedure, shortened: as §2
[10] = system: Escherichia coli K-12; experiment: Inhibition of AcrAB-TolC pump in Escherichia coli K-12 AG100 assessed as […] at 16 ug/ml after 60 mins by accumulation assay
Procedure, shortened: (§3)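 AG100 (wild-type K-12) or AG100A (ΔacrAB) grown in Luria broth at 37 °C and 200 rpm to OD600 1.0, PBS-washed, diluted to OD600 0.3. Cells given 2.5 μM H33342 with 22 mM glucose at 37 °C for ~30 min until stable, then compound (0.06–64 μg/mL) added. Fluorescence (Ex 350/Em 460) read for 60 min, background subtracted. Final 4 time points averaged; one-way ANOVA/Dunnett vs Hoechst-only; n = 8.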

[11] = system: Escherichia coli K-12; experiment: Inhibition of AcrAB-TolC pump in Escherichia coli K-12 AG100 assessed as […] at 1 ug/ml after 60 mins by accumulation assay; procedure, shortened: as §3
[12] = system: Escherichia coli K-12; experiment: Inhibition of AcrAB-TolC pump in Escherichia coli K-12 AG100 assessed as […] at 0.25 ug/ml after 60 mins by accumulation assay
Procedure, shortened: (§4)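 Cells grown in Luria broth at 37 °C, 200 rpm to OD600 1.0, washed twice in PBS and diluted in glucose-free PBS to OD600 0.3. Cells were given 2.5 μM H33342 with 22 mM glucose at 37 °C for ~30 min until stable, then compound added (0.06–64 μg/mL). Fluorescence (Ex 350/Em 460 nm) was read for 60 min, background subtracted, and the final 4 min averaged (n = 8).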

[13] = system: Escherichia coli; experiment: Effect on intracellular H33342 accumulation in Escherichia coli AG100A delta acrAB mutant at 16 ug/ml after 60 mins by accumulation assay; type: functional
Procedure, shortened: (§5)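 Cells grown in Luria broth at 37 °C, 200 rpm to OD600 1.0, then washed twice in PBS and diluted in glucose-free PBS to OD600 0.3. H33342 was used at 2.5 μM with 22 mM glucose at 37 °C and allowed to accumulate for ~30 min. Compound was then added and fluorescence (Ex 350/Em 460 nm) followed for 60 min. Values are the mean RFU of the final 4 min, after media-plus-compound background was subtracted. Run in duplicate, n = 8.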

[14] = system: Escherichia coli; experiment: Effect on intracellular H33342 accumulation in Escherichia coli AG100A delta acrAB mutant at 1 ug/ml after 60 mins by accumulation assay; type: functional; procedure, shortened: as §5
[15] = system: Escherichia coli; experiment: Effect on intracellular H33342 accumulation in Escherichia coli AG100A delta acrAB mutant at 0.25 ug/ml after 60 mins by accumulation assay; type: functional; procedure, shortened: as §4
[16] = system: Escherichia coli; experiment: Effect on intracellular H33342 accumulation in Escherichia coli AG100A delta acrAB mutant at 0.06 ug/ml after 60 mins by accumulation assay; type: functional; procedure, shortened: as §5
[17] = system: Escherichia coli K-12; experiment: Inhibition of AcrAB-TolC pump in Escherichia coli K-12 AG100 assessed as increase in intracellular H33342 fluorescence at 0.25 ug/ml after 60 mins by efflux inhibition assay; type: cell-based
[18] = system: Escherichia coli K-12; experiment: Inhibition of AcrAB-TolC pump in Escherichia coli K-12 AG100 assessed as increase in intracellular H33342 fluorescence at 0.06 ug/ml after 60 mins by efflux inhibition assay; type: cell-based; procedure, shortened: as §1

## O=C1NC(=O)C(Br)=C1Br
[1]
  MIC: 128 µg/mL (≈ 502 µM)
[2]
  inhibition: inactive
[3]
  MIC: 64 µg/mL
[4]
  MIC: 64 µg/mL
[5]
  fractional inhibitory concentration index (FICI): 0.19
[6]
  fractional inhibitory concentration index (FICI): 0.75
[7]
  fractional inhibitory concentration index (FICI): 0.75
[8]
  fractional inhibitory concentration index (FICI): 0.19
[9]
  fractional inhibitory concentration index (FICI): inactive
[10]
  RFU: 1170
[11]
  RFU: 1010
[12]
  RFU: 796
[13]
  RFU: 1100
[14]
  RFU: 1070
[15]
  RFU: 1000
[16]
  RFU: 1020
[17]
  RFU: -351
[18]
  RFU: -422
